The values that follow come from ChEMBL document CHEMBL1133105, “Antimalarial, antitrypanosomal, and antileishmanial activities and cytotoxicity of bis(9-amino-6-chloro-2-methoxyacridines): influence of the linker” (J Med Chem, 2000).

As a reminder, the IC50 is the concentration needed to halve the response being measured. The low end stands for greater potency, the high end for weaker potency.

The first experiment concerns Leishmania infantum. Briefly: Percentage of activity against Leishmania infantum at 12.5 uM Concentration; Toxic upon mouse primary peritoneal macrophages. It is filed as functional, organism-based.
Details: not given
In a few lines: (§1)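 Starch-stimulated mouse peritoneal macrophages, 30 000/well, infected after 24 h with spleen-derived L. infantum amastigotes (10:1) together with 2-fold drug dilutions (12.5–1.56 µM). Incubated 7 days at 37 °C, 5% CO2. Wright-stained slides scored microscopically as % reduction of total parasite load or of infected macrophages. Uninfected treated cultures judged microscopically for macrophage toxicity.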
With `COc1ccc2nc3cc(Cl)ccc3c(NCCCN(CCCNc3c4ccc(Cl)cc4nc4ccc(OC)cc34)C(=O)C(COCc3ccccc3)NC(=O)OC(C)(C)C)c2c1` (stereo not drawn), the Cytotoxicity result was “Toxic”.
Same read-out and setting: under `COc1ccc2nc3cc(Cl)ccc3c(NCCCN(CCCNc3c4ccc(Cl)cc4nc4ccc(OC)cc34)C(=O)C(CNC(=O)OC(C)(C)C)NC(=O)OC(C)(C)C)c2c1` (stereo not drawn) stands “Toxic”.

A further experiment deals with Trypanosoma brucei. Briefly: Percentage of activity against Trypanosoma brucei at 12.5 uM. It is filed as functional.
Details: not given
In a few lines:
(§2)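 Bloodstream-form T. brucei in HMI-9 medium, 10 000 parasites/well, exposed to 12.5, 6.25, 3.13 and 1.56 µM drug for 4 days. Read-out is % inhibition of parasite multiplication. Macrophage toxicity judged on mouse primary peritoneal macrophages.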
As to `COc1ccc2nc3cc(Cl)ccc3c(NCCCN(CCCNc3c4ccc(Cl)cc4nc4ccc(OC)cc34)C(=O)C(COCc3ccccc3)NC(=O)OC(C)(C)C)c2c1` (stereo not drawn), the “Inhibition of parasite multiplication” value was determined as 100%.

The next experiment concerns Trypanosoma brucei. Description: Percentage of activity against Trypanosoma brucei at 1.56 uM. It is filed as functional.
Details: not given
The method, boiled down: as §2
With `COc1ccc2nc3cc(Cl)ccc3c(NCCCN(CCCNc3c4ccc(Cl)cc4nc4ccc(OC)cc34)C(=O)C(COCc3ccccc3)NC(=O)OC(C)(C)C)c2c1` (stereo not drawn), the “Percent inhibition of parasite multiplication” value is listed as 100%.
Same read-out and setting: under `COc1ccc2nc3cc(Cl)ccc3c(NCCCN(CCCNc3c4ccc(Cl)cc4nc4ccc(OC)cc34)C(=O)C(CNC(=O)OC(C)(C)C)NC(=O)OC(C)(C)C)c2c1` (stereo not drawn) stands 100%.

Another experiment deals with Trypanosoma cruzi. Description: Percentage of activity against Trypanosoma cruzi at 12.5 uM; Toxic upon mouse primary peritoneal macrophages. It is filed as functional, organism-based.
Details: not given
The method, boiled down:
(§3)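 Mouse peritoneal macrophages, 30 000/well, infected after 24 h with about 100 000 T. cruzi trypomastigotes per well plus 2-fold drug dilutions (12.5–1.56 µM). Incubated 4 days at 37 °C, 5% CO2. Methanol-fixed, Giemsa-stained and scored microscopically as % reduction of total parasite load (free trypomastigotes plus intracellular amastigotes) versus untreated controls.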
`COc1ccc2nc3cc(Cl)ccc3c(NCCCN(CCCNc3c4ccc(Cl)cc4nc4ccc(OC)cc34)C(=O)C(COCc3ccccc3)NC(=O)OC(C)(C)C)c2c1` (stereo not drawn): the Cytotoxicity entry is “Toxic”.
On the same count and under the same terms, then `COc1ccc2nc3cc(Cl)ccc3c(NCCCN(CCCNc3c4ccc(Cl)cc4nc4ccc(OC)cc34)C(=O)C(CNC(=O)OC(C)(C)C)NC(=O)OC(C)(C)C)c2c1` (stereo not drawn), with “Toxic”.

For a further experiment, the system named is MRC5. Briefly: Cytotoxicity on MRC-5 cells at 25 uM. It is filed as functional. The settings on record: Homo sapiens. The method, boiled down: (§4)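 MRC-5 human diploid embryonic lung cells seeded at 5 000/well, washed after 24 h, then given 2-fold drug dilutions (25, 12.5, 6.25, 3.13 µM) in RPMI + 5% FCS, final DMSO below 0.5%. Incubated 7 days at 37 °C, 5% CO2. MTT colorimetric read-out, scored as % reduction of absorbance at 540 nm versus untreated controls.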
The compound `COc1ccc2nc3cc(Cl)ccc3c(NCCCN(CCCNc3c4ccc(Cl)cc4nc4ccc(OC)cc34)C(=O)C(COCc3ccccc3)NC(=O)OC(C)(C)C)c2c1` (stereo not drawn) came in with a cytotoxicity at 25 µM of 100%.
Same read-out and setting: under `COc1ccc2nc3cc(Cl)ccc3c(NCCCN(CCCNc3c4ccc(Cl)cc4nc4ccc(OC)cc34)C(=O)C(CNC(=O)OC(C)(C)C)NC(=O)OC(C)(C)C)c2c1` (stereo not drawn) stands 70%.

In a further experiment the test system is Trypanosoma cruzi. Briefly: Percentage of activity against Trypanosoma cruzi at 3.13 uM.
Details: not given
It is filed as functional. In a few lines:
as §3
On to `COc1ccc2nc3cc(Cl)ccc3c(NCCCN(CCCNc3c4ccc(Cl)cc4nc4ccc(OC)cc34)C(=O)C(COCc3ccccc3)NC(=O)OC(C)(C)C)c2c1` (stereo not drawn), for which the “Reduction of T. cruzi parasite load” value stood at 40%.
Consider `COc1ccc2nc3cc(Cl)ccc3c(NCCCN(CCCNc3c4ccc(Cl)cc4nc4ccc(OC)cc34)C(=O)C(CNC(=O)OC(C)(C)C)NC(=O)OC(C)(C)C)c2c1` (stereo not drawn), for which the “Reduction of T. cruzi parasite load” value turned out to be 40%.

The next experiment has as its system MRC5. Description: Cytotoxicity on MRC-5 cells at 6.25 uM. It is filed as functional. Conditions: Homo sapiens. In a few lines:
as §4
Regarding `COc1ccc2nc3cc(Cl)ccc3c(NCCCN(CCCNc3c4ccc(Cl)cc4nc4ccc(OC)cc34)C(=O)C(COCc3ccccc3)NC(=O)OC(C)(C)C)c2c1` (stereo not drawn), the cytotoxicity at 6.25 µM turned out to be 100%.
The same measure, in the same setting: then `COc1ccc2nc3cc(Cl)ccc3c(NCCCN(CCCNc3c4ccc(Cl)cc4nc4ccc(OC)cc34)C(=O)C(CNC(=O)OC(C)(C)C)NC(=O)OC(C)(C)C)c2c1` (stereo not drawn), with 48%.

A further experiment deals with Leishmania infantum. Description: Percentage of activity against Leishmania infantum at 3.13 uM. It is filed as functional.
Details: not given
In a few lines: as §1
`COc1ccc2nc3cc(Cl)ccc3c(NCCCN(CCCNc3c4ccc(Cl)cc4nc4ccc(OC)cc34)C(=O)C(COCc3ccccc3)NC(=O)OC(C)(C)C)c2c1` (stereo not drawn): the “Percent antileishmanial activity (reduction of parasite load)” value is given as 70%.
The same measure, in the same setting: then `COc1ccc2nc3cc(Cl)ccc3c(NCCCN(CCCNc3c4ccc(Cl)cc4nc4ccc(OC)cc34)C(=O)C(CNC(=O)OC(C)(C)C)NC(=O)OC(C)(C)C)c2c1` (stereo not drawn), with 95%.

The subject of another experiment is Trypanosoma cruzi. Description: Percentage of activity against Trypanosoma cruzi at 6.25 uM Concentration.
Details: not given
It is filed as functional. In a few lines:
as §3
On to `COc1ccc2nc3cc(Cl)ccc3c(NCCCN(CCCNc3c4ccc(Cl)cc4nc4ccc(OC)cc34)C(=O)C(COCc3ccccc3)NC(=O)OC(C)(C)C)c2c1` (stereo not drawn), for which the “Reduction of T. cruzi parasite load” value is reported as 80%.
On the same count and under the same terms, under `COc1ccc2nc3cc(Cl)ccc3c(NCCCN(CCCNc3c4ccc(Cl)cc4nc4ccc(OC)cc34)C(=O)C(CNC(=O)OC(C)(C)C)NC(=O)OC(C)(C)C)c2c1` (stereo not drawn) stands 80%.

A further experiment deals with Trypanosoma brucei. Briefly: Percentage of activity against Trypanosoma brucei at 3.13 uM. It is filed as functional.
Details: not given
In a few lines: as §2
Regarding `COc1ccc2nc3cc(Cl)ccc3c(NCCCN(CCCNc3c4ccc(Cl)cc4nc4ccc(OC)cc34)C(=O)C(COCc3ccccc3)NC(=O)OC(C)(C)C)c2c1` (stereo not drawn), the Parasite growth inhibition worked out at 100%.
Turning to `COc1ccc2nc3cc(Cl)ccc3c(NCCCN(CCCNc3c4ccc(Cl)cc4nc4ccc(OC)cc34)C(=O)C(CNC(=O)OC(C)(C)C)NC(=O)OC(C)(C)C)c2c1` (stereo not drawn), the Parasite growth inhibition was 100%.

For another experiment, the system named is Leishmania infantum. Briefly: Percentage of activity against Leishmania infantum 6.25 uM. It is filed as functional.
Details: not given
In a few lines:
as §1
On to `COc1ccc2nc3cc(Cl)ccc3c(NCCCN(CCCNc3c4ccc(Cl)cc4nc4ccc(OC)cc34)C(=O)C(COCc3ccccc3)NC(=O)OC(C)(C)C)c2c1` (stereo not drawn), for which the “Antileishmanial activity (% reduction of parasite load)” value is given as 90%.
Consider `COc1ccc2nc3cc(Cl)ccc3c(NCCCN(CCCNc3c4ccc(Cl)cc4nc4ccc(OC)cc34)C(=O)C(CNC(=O)OC(C)(C)C)NC(=O)OC(C)(C)C)c2c1` (stereo not drawn), for which the “Antileishmanial activity (% reduction of parasite load)” value came to 99%.

The next experiment deals with Plasmodium falciparum. Briefly: In vitro sensitivity for Plasmodium falciparum FcB1R.
Details: not given
It is filed as functional, organism-based. The method, boiled down: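 Asynchronous P. falciparum cultures in human erythrocytes (0.5% parasitemia, 1% haematocrit) exposed to serially diluted drug for 24 h at 37 °C. [3H]hypoxanthine (0.5 µCi/well) then added for a further 24 h. Uptake compared with drug-free controls on the same plate. IC50 taken from the concentration–response curve, averaged over independent experiments. DMSO ≤0.1%.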
In turn, `COc1ccc2nc3cc(Cl)ccc3c(NCCCN(CCCNc3c4ccc(Cl)cc4nc4ccc(OC)cc34)C(=O)C(COCc3ccccc3)NC(=O)OC(C)(C)C)c2c1` (stereo not drawn) showed an IC50 of 0.138 µM.
On the same count and under the same terms, under `COc1ccc2nc3cc(Cl)ccc3c(NCCCN(CCCNc3c4ccc(Cl)cc4nc4ccc(OC)cc34)C(=O)C(CNC(=O)OC(C)(C)C)NC(=O)OC(C)(C)C)c2c1` (stereo not drawn) stands 0.055 µM.

The subject of another experiment is MRC5. Description: Cytotoxicity on MRC-5 cells at 3.13 uM. It is filed as functional. The settings on record: Homo sapiens. The method, boiled down:
as §4
Turning to `COc1ccc2nc3cc(Cl)ccc3c(NCCCN(CCCNc3c4ccc(Cl)cc4nc4ccc(OC)cc34)C(=O)C(COCc3ccccc3)NC(=O)OC(C)(C)C)c2c1` (stereo not drawn), the cytotoxicity at 3.13 µM is 100%.
Same read-out and setting: then `COc1ccc2nc3cc(Cl)ccc3c(NCCCN(CCCNc3c4ccc(Cl)cc4nc4ccc(OC)cc34)C(=O)C(CNC(=O)OC(C)(C)C)NC(=O)OC(C)(C)C)c2c1` (stereo not drawn), with 43%.

For a further experiment, the system named is Leishmania infantum. Briefly: Percentage of activity against Leishmania infantum at 1.56 uM.
Details: not given
It is filed as functional. In a few lines:
as §1
As for `COc1ccc2nc3cc(Cl)ccc3c(NCCCN(CCCNc3c4ccc(Cl)cc4nc4ccc(OC)cc34)C(=O)C(COCc3ccccc3)NC(=O)OC(C)(C)C)c2c1` (stereo not drawn), the “Antileishmanial activity (% reduction of parasite load)” value was determined as 40%.
Still for that read-out and setting: under `COc1ccc2nc3cc(Cl)ccc3c(NCCCN(CCCNc3c4ccc(Cl)cc4nc4ccc(OC)cc34)C(=O)C(CNC(=O)OC(C)(C)C)NC(=O)OC(C)(C)C)c2c1` (stereo not drawn) stands 80%.

A further experiment relates to Trypanosoma cruzi. Description: Percentage of activity against Trypanosoma cruzi at 1.56 uM. It is filed as functional.
Details: not given
The method, boiled down:
as §3
On to `COc1ccc2nc3cc(Cl)ccc3c(NCCCN(CCCNc3c4ccc(Cl)cc4nc4ccc(OC)cc34)C(=O)C(COCc3ccccc3)NC(=O)OC(C)(C)C)c2c1` (stereo not drawn), for which the Parasite load reduction is listed as 0%.
Same read-out and setting: under `COc1ccc2nc3cc(Cl)ccc3c(NCCCN(CCCNc3c4ccc(Cl)cc4nc4ccc(OC)cc34)C(=O)C(CNC(=O)OC(C)(C)C)NC(=O)OC(C)(C)C)c2c1` (stereo not drawn) stands 0%.

For the next experiment, the system named is Trypanosoma brucei. Description: Percentage of activity against Trypanosoma brucei at 6.25 uM. It is filed as functional.
Details: not given
In a few lines: as §2
In the case of `COc1ccc2nc3cc(Cl)ccc3c(NCCCN(CCCNc3c4ccc(Cl)cc4nc4ccc(OC)cc34)C(=O)C(COCc3ccccc3)NC(=O)OC(C)(C)C)c2c1` (stereo not drawn), the “Inhibition of parasite multiplication” value is on record as 100%.
For the compound `COc1ccc2nc3cc(Cl)ccc3c(NCCCN(CCCNc3c4ccc(Cl)cc4nc4ccc(OC)cc34)C(=O)C(CNC(=O)OC(C)(C)C)NC(=O)OC(C)(C)C)c2c1` (stereo not drawn), the “Inhibition of parasite multiplication” value is reported as 100%.

The next experiment concerns MRC5. Description: Cytotoxicity on MRC-5 cells at 12.5 uM. It is filed as functional. The settings on record: Homo sapiens. The method, boiled down:
as §4
For the compound `COc1ccc2nc3cc(Cl)ccc3c(NCCCN(CCCNc3c4ccc(Cl)cc4nc4ccc(OC)cc34)C(=O)C(COCc3ccccc3)NC(=O)OC(C)(C)C)c2c1` (stereo not drawn), the cytotoxicity at 12.5 µM was determined as 100%.
For the compound `COc1ccc2nc3cc(Cl)ccc3c(NCCCN(CCCNc3c4ccc(Cl)cc4nc4ccc(OC)cc34)C(=O)C(CNC(=O)OC(C)(C)C)NC(=O)OC(C)(C)C)c2c1` (stereo not drawn), the cytotoxicity at 12.5 µM is 50%.
